In data set [1] the test system is RAW264.7. Nature of the data set: Cytotoxicity against mouse RAW264.7 cells at 10 uM after 20 hrs by MTT assay. Type of data set: cell-based. The note with it: raw264.7, 20 h. A digest of the protocol: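 RAW 264.7 macrophages (1.5 × 10⁶ cells/mL) co-incubated with 1 µg/mL E. coli 0111:B4 LPS at 37 °C for 20 h, compound added in ethanol (ethanol alone as control). Viability read by mitochondrial reduction of MTT to formazan.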

In data set [2] the test system is RAW264.7. Nature of the data set: Inhibition of LPS-stimulated PGE2 production in mouse RAW264.7 cells after 20 hrs by radioimmunoassay. The class given is functional, cell-based. The note with it: RAW264.7, 20 h. A digest of the protocol:
(§1)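 Murine RAW 264.7 macrophages, 1.5 × 10⁶ cells/mL, given 1 µg/mL E. coli 0111:B4 LPS at 37 °C for 20 h with compound in ethanol (vehicle ethanol 1%). Supernatant PGE₂ measured by radioimmunoassay. Mean ± SEM, n = 6. IC₅₀ from at least four significant concentrations. ANOVA then Dunnett's t-test.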

The test system of data set [3] is RAW264.7. The data set is described as follows: Inhibition of LPS-stimulated microsomal prostaglandin E synthase 1 expression in mouse RAW264.7 cells by Western blot. The class given is functional, cell-based. A digest of the protocol: (§2)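 Cells were RAW 264.7 at 1.5 × 10⁶ cells/mL, 18 h with LPS 1 µg/mL and compound at 1 or 10 µM; dexamethasone as reference. Lysis in HEPES pH 8.0 buffer with protease/phosphatase inhibitors, spin 10,000g 15 min 4 °C. COX-2 taken from total fraction, mPGES-1 from microsomal fraction. 50 µg protein per lane on SDS–15% PAGE, PVDF, polyclonal antibodies (COX-2 1/1000, mPGES-1 1/200). β-actin loading control. Bands expressed relative to LPS control. Two experiments.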

The target in data set [4] is T1, Phospholipase A2, membrane associated (Homo sapiens) (UniProt P14555).
T1 sequence (whole entry): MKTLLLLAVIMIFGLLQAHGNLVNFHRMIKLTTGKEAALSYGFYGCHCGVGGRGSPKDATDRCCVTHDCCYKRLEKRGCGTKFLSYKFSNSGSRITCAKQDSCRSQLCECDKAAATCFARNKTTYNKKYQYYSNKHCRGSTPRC
Nature of the data set: Inhibition of human synovial recombinant group 2A sPLA2 at 10 uM. Summed up:
(§3)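 Compound tested at 10 µM in ethanol (vehicle 1%). Enzyme preincubated 5 min at 37 °C in Tris–HCl, 1 mM CaCl₂, pH 7.5, then incubated 15 min with [³H]oleate-labelled, autoclaved E. coli CECT 101 membranes. Released radioactivity counted. Percent inhibition versus vehicle control, mean ± SEM, n = 6. Enzymes: human recombinant synovial group IIA; porcine pancreatic group IB.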

The next data set relates to Apis mellifera. The data set is described as follows: Inhibition of bee venom group 3 sPLA2 at 10 uM. Summed up:
(§4)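 Radiometric sPLA2 assay with membranes of E. coli CECT 101 labelled by growth with [3H]oleic acid, then autoclaved. Enzyme in Tris–HCl, 1 mM CaCl2, pH 7.5, preincubated 5 min at 37 °C with compound in ethanol (vehicle 1%), then 15 min with the labelled membranes. Released radioactivity counted. Percent inhibition versus vehicle control, mean ± SEM, n = 6.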

For the next data set, the species on record is Sus scrofa. The data set is described as follows: Inhibition of pig pancreas group 1B sPLA2 at 10 uM. Summed up: as §3
Data set [5] has as its system RAW264.7. The data set is described as follows: Inhibition of LPS-stimulated COX2 expression in mouse RAW264.7 cells by Western blot. The class given is functional, cell-based. Summed up:
as §2

For data set [6], the system named is RAW264.7. The data set is described as follows: Inhibition of LPS-stimulated PGE2 production in mouse RAW264.7 cells at 10 uM after 20 hrs by radioimmunoassay. The note with it: RAW264.7, 20 h. Type of data set: functional. Summed up: as §1
The subject of a further data set is Naja naja. The data set is described as follows: Inhibition of Naja naja venom group 1A sPLA2 at 10 uM. A digest of the protocol:
as §4

The subject of data set [7] is RAW264.7. The data set is described as follows: Inhibition of LPS-stimulated COX2 expression in mouse RAW264.7 cells at 10 uM by Western blot. Type of data set: functional, cell-based. A digest of the protocol:
as §2

Data set [8] deals with RAW264.7. The data set is described as follows: Inhibition of LPS-stimulated microsomal prostaglandin E synthase 1 expression at 10 uM in mouse RAW264.7 cells by Western blot. The class given is functional, cell-based. A digest of the protocol: as §2

Active and inactive are the calls of the source. The rule behind the calls is not given here.

Molecule `O=C1OC(O)C(c2cccc(-c3ccc4ccccc4c3)c2)=C1c1ccc2ccccc2c1` (stereo not drawn) gave a Cytotoxicity in the data set on RAW264.7 [1] of 8.6%. Further, in the data set on RAW264.7 [2], the 50% inhibitory concentration (IC50) is 840 nM. For the same molecule, the Activity entry in the data set with RAW264.7 [3] is “Dose-dependent effect”. The inhibition worked out at 14.8% in data set [4], 2.8% in the data set on Apis mellifera, 0% in the data set listed under Sus scrofa and 2% in the data set with Naja naja. Moreover, the outcome in the data set with RAW264.7 [5] was inactive. The inhibition at 10 µM in the data set on RAW264.7 [6] was 79.6%.
On to `CCCCc1ccc(-c2ccc(C3=C(Br)C(=O)OC3O)cc2)cc1` (stereo not drawn), for which the Cytotoxicity in the data set with RAW264.7 [1] was determined as 5.5%. Also, in the data set on RAW264.7 [2], 2240 nM corresponded to half-maximal inhibition (IC50). For the same molecule, the Activity entry in the data set with RAW264.7 [3] was “Dose-dependent effect”. The inhibition turned out to be 0% in data set [4], 3.5% in the data set with Apis mellifera, 0% in the data set listed under Sus scrofa and 0% with Naja naja. Moreover, in the data set on RAW264.7 [5], the result was inactive. Moreover, testing at 10 µM with RAW264.7 [6] gave an inhibition of 62.2%.
Regarding `O=C1OC(O)C(c2cccc(-c3csc4ccccc34)c2)=C1Br` (stereo not drawn), in the data set with RAW264.7 [1], the Cytotoxicity came to 0%. In addition, the inhibition in data set [4] was found to be 30%; in the data set on Apis mellifera it was 13.9%; in the data set filed under Sus scrofa, 28.6%; in the data set with Naja naja, 11.7%. The molecule also returned an inhibition at 10 µM in the data set on RAW264.7 [6] of 33.6%.
For `O=C1OC(O)C(c2cccc(-c3ccc4ccccc4c3)c2)=C1Br` (stereo not drawn), the Cytotoxicity in the data set on RAW264.7 [1] amounted to 18.6%. Further, the inhibition (in [4]; with Apis mellifera; in the data set listed under Sus scrofa; in the data set on Naja naja) was 0% each time. The same molecule returned an inhibition at 10 µM in the data set with RAW264.7 [6] of 66.8%.
`CCCCc1ccc(C2=C(c3ccc(-c4ccc(CCCC)cc4)cc3)C(O)OC2=O)cc1` (stereo not drawn) returned a Cytotoxicity in the data set on RAW264.7 [1] of 0%. Besides, in the data set on RAW264.7 [2], the IC50 stood at 4590 nM. The Activity entry with RAW264.7 [3] is “Dose-dependent effect”. In addition, the inhibition in data set [4] was determined as 4.4%; with Apis mellifera it was 2.8%; in the data set filed under Sus scrofa it was 0%; in the data set on Naja naja, 2.6%. In addition, in the data set with RAW264.7 [5], the outcome was inactive. Further, in the data set with RAW264.7 [6], the inhibition at 10 µM was 58.7%.
Consider `CCc1c(CC(N)=O)c2cc(OCCCP(=O)(O)O)ccc2n1Cc1ccccc1`, for which the inhibition in data set [4] is 96.3%; with Apis mellifera, 2.4%; in the data set filed under Sus scrofa, 36.9%; in the data set with Naja naja, 7.9%.
In the case of `O=C1OC(O)C(c2cccc(-c3csc4ccccc34)c2)=C1c1cccc(-c2csc3ccccc23)c1` (stereo not drawn), in the data set with RAW264.7 [1], the Cytotoxicity amounted to 4.1%. The half-inhibitory concentration (IC50) in the data set with RAW264.7 [2] worked out at 3230 nM. Also, in the data set with RAW264.7 [3], the Activity result is “Dose-dependent effect”. For the same molecule, the inhibition came to 2.4% in data set [4], 4% with Apis mellifera, 8.3% in the data set listed under Sus scrofa and 3.6% in the data set with Naja naja. Further, the result in the data set on RAW264.7 [5] was inactive. Besides, testing at 10 µM in the data set with RAW264.7 [6] gave an inhibition of 69.2%.
`O=C1OC(O)C(c2ccc(-c3ccc(-c4ccccc4)cc3)cc2)=C1Br` (stereo not drawn) displayed a Cytotoxicity in the data set with RAW264.7 [1] of 1.2%. Besides, the 50% inhibitory concentration (IC50) with RAW264.7 [2] was 3610 nM. Moreover, in the data set with RAW264.7 [3], the Activity result was “Dose-dependent effect”. Moreover, the inhibition was 12.1% in [4], 0% in the data set on Apis mellifera, 0% in the data set listed under Sus scrofa and 0% in the data set with Naja naja. Further, the result in the data set with RAW264.7 [5] was inactive. In the data set on RAW264.7 [6], this molecule gave an inhibition at 10 µM of 73.1%.
For the molecule `C[C@@H]1C[C@H]2[C@@H]3CCC4=CC(=O)C=C[C@]4(C)[C@@]3(F)[C@@H](O)C[C@]2(C)[C@@]1(O)C(=O)CO`, the result with RAW264.7 [7] and with RAW264.7 [8] was Active.
For `O=C1OC(O)C(c2cccc(-c3ccc(Oc4ccccc4)cc3)c2)=C1Br` (stereo not drawn), the Cytotoxicity with RAW264.7 [1] was 0%. Also, the inhibition in [4] was determined as 2.4%; with Apis mellifera, 5.3%; in the data set listed under Sus scrofa, 0%; in the data set on Naja naja it was 5.8%. For the same molecule, in the data set with RAW264.7 [6], testing at 10 µM gave an inhibition of 51%.
In the case of `O=C1OC(O)C(c2csc3ccccc23)=C1Br` (stereo not drawn), the Cytotoxicity in the data set with RAW264.7 [1] is 0%. Moreover, the IC50 with RAW264.7 [2] amounted to 1800 nM. Also, 10 µM produced 72.2% inhibition in the data set on RAW264.7 [6].
In the data set with RAW264.7 [1], `O=C1OC(O)C(c2cccc(-c3ccc(Oc4ccccc4)cc3)c2)=C1c1cccc(-c2ccc(Oc3ccccc3)cc2)c1` (stereo not drawn) returned a Cytotoxicity of 0%. Further, the inhibition amounted to 10.6% in [4], 6% in the data set with Apis mellifera, 10.2% in the data set listed under Sus scrofa and 16.6% in the data set with Naja naja. Moreover, testing at 10 µM with RAW264.7 [6] gave an inhibition of 22.2%.

(Values after ChEMBL document CHEMBL1144230, “Development of a second generation of inhibitors of microsomal prostaglandin E synthase 1 expression bearing the gamma-hydroxybutenolide scaffold” (Bioorg Med Chem, 2008).)
